Shown are actives, neighbours in structure and some others; about 2.4% of the full set was active somewhere.
L929 necroptosis = blocks zVAD induced death of L929 cells. L929 zVAD necroptosis rescue, ATP luminescence, 24 h; with zVAD 60 µM. viability rescue, % at 10 µM. actives 0.38% (n = 220,000);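 active means activation, scaled between plate controls, above about 75%, limit read from the data; inactive means activation under that limit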;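 further: 0% = zVAD with DMSO and 100% = DMSO alone without zVAD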
MDM2 E3 inh = Mdm2 E3 ligase (human) inhibition. actives 0.11% (n = 210,000). cell-based MDM2 ubiquitination luciferase reporter, 2 h; 0 = plate control, 100 = twice control, blank-subtracted. signal enhancement, % at 5 µM;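 active means signal enhancement of 30% or more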;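 further: luminescence tracks abundance of the self-degrading MDM2-luciferase fusion protein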
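Assay system: mammalian cells stably expressing self-ubiquitinating, self-degrading MDM2 E3–luciferase fusion. Quantity: 2000 cells in each well. Medium: DMEM culture medium. Compound dosing: single-point 5 µM. Timing: cell settling 4 h, compound treatment 2 h, both 37 °C. Technique: luciferase luminescence. Read-out basis: percent signal gain over controls, blank-subtracted. Benchmarks: plate controls and plate blanks.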
Autophagy mod = modulators of autophagy. MEF GFP-LC3 puncta imaging; test concentration mostly 10 µM. calls only at 10 µM (by protocol). actives 0.98% (n = 190,000). AID 463193;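 active means percentage of spot-positive cells more than 3 SD above its plate mean, without a fluorescence outlier flag or 80% toxicity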;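 further: spot-positive cell cutoff set from DMSO-treated cells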
Hck-Nef inh = inhibitors of human Hck kinase activated by Nef. Recombinant Hck-YEEI plus Nef, Z-Lyte FRET kinase assay. inhibition, % at 20 µM. actives 0.68% (n = 220,000). AID 463187;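 active means Hck-Nef kinase inhibition above about 50%, limit read from the data; inactive means inhibition below that limit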;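 further: 0% = DMSO with Hck plus Nef and 100% = Hck alone without Nef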
Target sequence (P08631 whole entry, looked up): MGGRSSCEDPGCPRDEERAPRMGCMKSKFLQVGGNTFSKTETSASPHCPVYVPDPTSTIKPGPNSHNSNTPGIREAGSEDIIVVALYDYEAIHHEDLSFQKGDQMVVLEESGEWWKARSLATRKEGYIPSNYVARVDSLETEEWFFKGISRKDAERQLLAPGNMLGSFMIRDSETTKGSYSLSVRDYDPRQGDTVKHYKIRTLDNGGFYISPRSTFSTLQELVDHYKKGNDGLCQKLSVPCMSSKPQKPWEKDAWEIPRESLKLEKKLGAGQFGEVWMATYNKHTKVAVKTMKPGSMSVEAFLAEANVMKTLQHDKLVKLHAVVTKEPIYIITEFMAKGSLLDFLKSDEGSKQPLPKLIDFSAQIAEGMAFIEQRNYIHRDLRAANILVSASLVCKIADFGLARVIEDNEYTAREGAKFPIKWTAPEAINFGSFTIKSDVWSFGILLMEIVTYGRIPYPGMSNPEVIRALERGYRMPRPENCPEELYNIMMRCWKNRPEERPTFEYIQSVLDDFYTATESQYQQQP
Dynein cargo inh = blocks dynein driven cargo transport along microtubules; 3617.4 mouse cells, GR-EGFP nuclear translocation imaging; test concentration mostly 20 µM; stimulated with dexamethasone, 1 µM; stronger effect = lower value; z-score, hits read low; actives 0.47% (n = 220,000);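 active means plate z-score of nuclear minus cytoplasmic receptor signal below a set negative limit, without overly bright fluorescence or cell loss, cut at about -3.5 in these data, passing the limit was not always enough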;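 further: z-score of nuclear minus cytoplasmic ring GR-EGFP intensity difference per well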
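Schedule: 48 h induction, then 1 h compound, then 30 min agonist, 37 °C. Buffer or medium: tetracycline-free induction medium containing charcoal-stripped FBS. Reagent: 1.0 µM final dexamethasone stimulus. Evaluation: nuclear versus cytoplasmic GR-EGFP signal, averaged per well. Signal: high-content fluorescence imaging after fixation.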
TNF necrop inh = inhibitors of TNF-alpha induced necroptosis in Jurkat FADD-/- cells; Jurkat FADD-/- TNF necroptosis rescue, ATP luminescence, 24 h; 0 = TNF only, 100 = no-TNF cells; activation (protection from cell death), % at 10 µM; actives 0.068% (n = 220,000); AID 463075;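 active means activation, meaning protection from cell death, of at least 50% relative to plate controls; inactive means activation below 50%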;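 further: necroptosis triggered by 40 ng/mL TNF-alpha added together with compound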
Numbers without * were called inactive; i = inactive; x = not tested or not shown; + = active, no number.

SMILES	L929 necroptosis	MDM2 E3 inh	Autophagy mod	Hck-Nef inh	Dynein cargo inh	TNF necrop inh
Cn1cccc1Cc1nnc(SCC(=O)Nc2nc3ccccc3s2)n1CCc1ccccc1	0	-16	+	-3	2.3	1
CCOC(=O)c1ccc(NC(=O)/C=C/c2cccs2)cc1	1	-13	+	-14	0.31	0
Cc1occc(=O)c1O	4	x	i	3	0.29	2
CC(C)NC(=O)c1sc2nc(-c3cccs3)cc(-c3cccs3)c2c1N	0	1	+	-1	0.22	0
N#Cc1c(-c2ccccc2)nc(SCC(=O)N2c3ccccc3Sc3ccccc32)[nH]c1=O	2	-3	x	82*	0.62	0
Cc1nn(-c2ccccc2)c(C)c1/C=N/NC(=O)CSc1nnc(SCc2cccc3ccccc23)s1	0	1	i	-1	1.3	-1
O=[N+]([O-])c1ccc(Nc2ccccc2)nc1	24	-6	i	4	0.42	90*
CCCCC1=CC2=C(c3ccco3)C(=O)C(C)(OC(=O)c3ccc(OC)cc3)C(=O)C2=CN1CC(C)C (configuration not stated)	-1	6	x	26	-1.3	-4
CCOc1cc(/C=N/NC(=O)c2ccncc2)ccc1OS(C)(=O)=O	0	8	i	5	-0.67	1
COCCNC(=O)c1c(NC(=O)c2nc(SC)ncc2Cl)sc2c1CCCC2	2	-13	+	2	0.064	1
Cc1c(NC(=O)Nc2ccc(Cl)c(Cl)c2)c(=O)n(-c2ccccc2)n1C	1	1	i	-12	-0.71	3
O=C(NC1CCCCCC1)C1CCN(S(=O)(=O)N2CCC3(CC2)OCCO3)CC1	0	-10	+	3	-0.51	-3
CN(C)c1ccc(-n2cccc2/C=C/[N+](=O)[O-])cc1	-2	25	i	22	-1.8	0
N#Cc1c2c(c(NCCCN3CCOCC3)n3c1nc1ccccc13)CCC2	0	-14	i	61*	0.11	1
O=[N+]([O-])c1ccc(-c2nc(-c3cccs3)c(-c3cccs3)[nH]2)cc1	1	-7	+	0	-2.4	-9
COc1ccccc1Nc1nc(N)nc(CSC(=S)N2CCCCC2C)n1 (configuration not stated)	1	-2	i	2	1	3
C=CCOc1ccccc1CNCCNC(=O)c1nonc1N	-2	3	+	17	-0.68	2
Cc1cc(N2CCCC2)ccc1/C=C1\NC(=S)N(C)C1=O	0	-11	+	-76	-3.3	-3
N#Cc1cc2c(=O)n3ccccc3nc2n(-c2ccccc2Cl)c1=O	0	-22	i	+	1.7	-6
CN(C)c1nc(=NCc2ccco2)ss1	-1	37*	x	-43	-3.2	-18
O=C(COc1ccc(S(=O)(=O)N2CCCCC2)cc1)NCC1CCCO1 (configuration not stated)	0	-21	i	-8	-0.18	0
Cc1ccc(S(=O)(=O)NCCC(=O)Oc2ccc3ccc(=O)oc3c2)cc1	0	-4	x	93*	-0.82	2
O=C(CN1CCN(c2ncccn2)CC1)N1CCCC1	4	-2	i	21	-0.5	0
Cn1nc(C(F)(F)F)c(-c2ccccc2)c1NC(=O)CCC(=O)O	0	-17	x	-12	0.23	2
CC(C)CNC(=O)Cn1c(=O)c2c(ncn2CC(C)C)n(Cc2ccccc2)c1=O	1	0	+	21	-0.58	1
SMILES	L929 necroptosis	MDM2 E3 inh	Autophagy mod	Hck-Nef inh	Dynein cargo inh	TNF necrop inh
Cc1ccccc1-n1nc(C(=O)c2cccs2)cc(-c2nc3ccccc3[nH]2)c1=N	0	-6	+	0	1	-1
O=C(c1cnc2ccc3ccccc3c2c1)c1cc(F)ccc1O	0	x	x	0	-0.44	-8
O=C1C2CC=CCC2C(=O)N1Cc1nnc(-c2ccc(Cl)cc2)o1 (configuration not stated)	2	-5	i	-1	-0.37	0
Cc1ccc(C(=O)Nc2sc3c(c2C(=O)NCc2ccco2)CCCC3)cc1	-1	-9	i	27	1.3	5
COc1ccc(-n2c(C)cc(/C=C3\SC(=S)N(Cc4ccco4)C3=O)c2C)cc1	4	-2	+	3	-0.43	1
C=CCn1c(CNc2ccccc2)nnc1SCC(=O)N/N=C/c1ccccc1O	0	-5	i	6	-0.48	-14
CCOC(=O)N1CCN(CCC(=O)c2ccc(OC)cc2)CC1	2	4	i	2	-2.4	0
COc1cc(/C=N\Nc2ccc([N+](=O)[O-])cc2)ccc1OCC(=O)Nc1ccc(C)c(C)c1	0	-10	+	39	2.5	-1
Clc1cnc(N/N=C/c2cccs2)c(Cl)c1	1	-2	i	1	-1.4	9
c1ccc(CC2CCN(C3=Nc4cccc5cccc3c45)CC2)cc1	0	-11	+	4	0.17	7
O=S1(=O)C=C(Sc2nnc(-c3ccccc3)o2)c2ccccc21	0	-7	i	6	-4.1*	-28
Cc1nn(C(=O)c2ccc([N+](=O)[O-])cc2)c(C)c1Br	1	-8	x	3	-0.86	4
CN=C1c2cc3cc(OC)ccc3n2CCN1Cc1ccccc1	0	-8	+	-2	-0.37	-6
O=C(Cn1c(=O)oc2cc(S(=O)(=O)N3CCCCC3)ccc21)N1CCc2ccccc21	1	8	+	3	-0.87	1
O=C(COc1ccccc1-c1ccccc1)NN=C1CCCC1	0	4	i	14	-0.55	0
O=C(NCC1CCCO1)C(c1ccccn1)N(Cc1ccccc1Cl)C(=O)CN1C(=O)c2ccccc2S1(=O)=O (configuration not stated)	-2	-93	+	30	1.4	0
CN(C)S(=O)(=O)c1ccc(Cl)c(NC(=O)COC(=O)c2ccc3c(c2)NC(=O)CS3)c1	0	-12	x	1	0.15	-2
Cc1nn(C)c(C)c1S(=O)(=O)N(CC(=O)N1CCc2ccccc2C1)c1ccc(C(C)C)cc1	0	-9	i	0	-0.76	-1
Cc1nc2ccccc2c2c(N)c3ccccc3n12	5	-17	i	15	-0.66	-4
COc1cccc(N(C(=O)CS(=O)CC(=O)Nc2ccc(F)cc2)C(C(=O)NC2CCCCC2)c2cccs2)c1 (configuration not stated)	0	3	i	6	0.15	2
Cn1ccnc1SCC(=O)Nc1cccc(S(=O)(=O)N2CCCCC2)c1	1	-11	i	24	-0.5	0
CCOC(=O)c1sc2cc([N+](=O)[O-])cc(SCC(C)C)c2c1N	1	5	+	6	-0.82	0
